≈ marks a conversion by molar mass, not a printed value.
What was measured:
[1] = Drug accumulation in cytoplasm of Acinetobacter baumannii HUMC1 cultured in iron-limited RPMI medium supplemented with 10% FCS measured per 5 ml of culture medium at 0.005 uM incubated for 10 mins by LC-MS/MS analysis; type: ADME, subcellular
Method in brief: (§1)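 The periplasm was released by cold 0.5 mM MgSO4 shock. Cells were then sonicated and DNase-treated, and a 30000 g spin separated cytoplasm from the membrane pellet. Fractions were quantified by LC-MS/MS against standard curves. Reported as ng per 5 mL; n = 4 in duplicate.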

[2] = Drug accumulation in periplasm of Acinetobacter baumannii HUMC1 cultured in iron-limited RPMI medium supplemented with 10% FCS measured per 5 ml of culture medium at 0.005 uM incubated for 10 mins by LC-MS/MS analysis; type: ADME, subcellular; method in brief: as §1
[3] = Drug accumulation in Acinetobacter baumannii HUMC1 harboring fhuE deletion mutant cultured in iron-limited RPMI medium supplemented with 10% FCS at 0.5 to 5 uM incubated for 10 mins by LC-MS/MS analysis; type: ADME; details: dose 0.5-5 µM
Method in brief: (§2)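 5 mL suspension dosed from DMSO stocks (0.002–5 mM), 10 min at 37 °C, 150 rpm. Cells pelleted, washed in TBS and sucrose buffers, lysed, extracted with formic acid/CH3CN/CH3OH. LC-MS/MS MRM quantification against spiked-matrix standards, caffeine internal standard. Reported as ng per 5 mL suspension; n ≥ 2 independent replicates, mean ± SEM.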

Staphylococcus aureus = assay: Antibacterial activity against Staphylococcus aureus USA300 UAMS-1625 assessed as bacterial growth inhibition incubated for 20 hrs by CLSI based microbroth dilution method; type: functional
Method in brief: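 CLSI broth microdilution in CAMHB against S. aureus USA300 UAMS-1625. Compounds in 2-fold dilution series; inoculum 5×10^5 CFU/mL. Incubated without shaking at 35 °C for 20 h. MIC read visually as the lowest concentration preventing visible growth. Fold changes are relative to the rifabutin MIC.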

[4] = Drug accumulation in Acinetobacter baumannii HUMC1 cultured in iron-limited RPMI medium supplemented with 10% FCS measured per 5 ml of culture medium at 0.005 uM incubated for 10 mins by LC-MS/MS analysis; type: ADME; method in brief: as §1
Acinetobacter baumannii [5] = assay: Antibacterial activity against Acinetobacter baumannii HUMC1 harboring FhuE deletion mutant assessed as bacterial growth inhibition incubated for 20 hrs by CLSI based microbroth dilution method; type: functional
Method in brief: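 Microbroth dilution per CLSI in RPMI 1640 + 10% FCS (in place of CAMHB). Compounds as 2-fold serial dilutions; inoculum 5×10^5 CFU/mL of previously described HUMC1-derived mutant strains. Incubated static at 35 °C for 20 h. MIC read visually as lowest concentration preventing visible growth.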

[6] = Inhibition of transcription in Acinetobacter baumannii HUMC1 using pVT784 as reporter plasmid preincubated for 30 mins followed by reporter plasmid addition and measured after 60 mins by Nano-Glo luciferase assay; type: functional
Method in brief: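 Cell-free transcription/translation used A. baumannii HUMC1 extract at 1.2 mg/mL, with extract from 2xYT+P culture after a run-off step and dialysis at pH 8.2. Compound was preincubated with extract for 30 min on ice. Reporter plasmid (0.5 nM) was then added and luminescence read after 60 min at 25 °C. Compounds were tested at 8 to 0.002 mg/L in triplicate. IC50 was fit from no-compound-normalized signal.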

[7] = Drug accumulation in Acinetobacter baumannii HUMC1 harboring fhuE deletion mutant cultured in iron-rich CAMHB media at <0.02 uM incubated for 10 mins by LC-MS/MS analysis; type: ADME; details: BLD = below limit of detection; method in brief: as §2
[8] = Drug accumulation in membrane of Acinetobacter baumannii HUMC1 cultured in iron-limited RPMI medium supplemented with 10% FCS at 0.005 uM incubated for 10 mins by LC-MS/MS analysis; type: ADME, cell membranes; method in brief: as §1
[9] = Drug accumulation in cytoplasm of Acinetobacter baumannii HUMC1 cultured in iron-limited RPMI medium supplemented with 10% FCS at 0.005 uM incubated for 10 mins by LC-MS/MS analysis; type: ADME, subcellular; method in brief: as §1
[10] = Drug accumulation in wild type Acinetobacter baumannii HUMC1 cultured in iron-rich CAMHB media at >=0.05 uM incubated for 10 mins by LC-MS/MS analysis; type: ADME
Method in brief: (§3)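 5 mL of suspension was dosed from DMSO stocks (0.002–5 mM) and shaken at 150 rpm for 10 min at 37 °C. Cells were pelleted, washed, and lysed (sucrose/EDTA). LC-MS/MS MRM quantitation used caffeine-normalized standard curves in spiked lysate. Reported as amount per 5 mL; n≥2 independent replicates.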

[11] = Drug accumulation in wild type Acinetobacter baumannii HUMC1 cultured in iron-limited RPMI medium supplemented with 10% FCS at 0.002 to 0.02 uM incubated for 10 mins by LC-MS/MS analysis; type: ADME; details: dose 0.002-0.02 µM; method in brief: as §3
[12] = Drug accumulation in Acinetobacter baumannii HUMC1 harboring fhuE deletion mutant cultured in iron-rich CAMHB media at 0.5 to 5 uM incubated for 10 mins by LC-MS/MS analysis; type: ADME; details: dose 0.5-5 µM; method in brief: as §2
[13] = Drug accumulation in Acinetobacter baumannii HUMC1 cultured in iron-limited RPMI medium supplemented with 10% FCS measured per 5 ml of culture medium at 0.05 uM incubated for 10 mins by LC-MS/MS analysis; type: ADME; method in brief: as §3
Acinetobacter baumannii [14] = assay: Antibacterial activity against Acinetobacter baumannii HUMC1 cultured in RPMI 1640 medium supplemented with 10% FCS assessed as bacterial growth inhibition incubated for 20 hrs by CLSI based microbroth dilution method; type: functional; details: Acinetobacter baumannii, HUMC1, 20 h, read-out: MIC
Method in brief: (§4)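 CLSI broth microdilution in RPMI 1640 + 10% FCS in place of CAMHB. Compounds in 2-fold dilution series; inoculum 5×10^5 CFU/mL. Plates held static at 35 °C for 20 h. MIC read visually as the lowest concentration with no visible growth. […] is the reciprocal of this MIC.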

[15] = Drug accumulation in Acinetobacter baumannii HUMC1 harboring fhuE deletion mutant cultured in iron-limited RPMI medium supplemented with 10% FCS at <0.02 uM incubated for 10 mins by LC-MS/MS analysis; type: ADME; details: BLD = below limit of detection; method in brief: as §2
Acinetobacter baumannii [16] = assay: Antibacterial activity against Acinetobacter baumannii HUMC1 cultured in iron-limited RPMI medium supplemented with 10% FCS assessed as inverse MIC incubated for 20 hrs by CLSI based microbroth dilution method; type: functional; method in brief: as §4
[17] = Drug accumulation in periplasm of Acinetobacter baumannii HUMC1 cultured in iron-limited RPMI medium supplemented with 10% FCS at 0.005 uM incubated for 10 mins by LC-MS/MS analysis; type: ADME, subcellular; method in brief: as §1
[18] = Drug accumulation in membrane of Acinetobacter baumannii HUMC1 cultured in iron-limited RPMI medium supplemented with 10% FCS measured per 5 ml of culture medium at 0.005 uM incubated for 10 mins by LC-MS/MS analysis; type: ADME, cell membranes; method in brief: as §1

CO[C@H]1/C=C/O[C@@]2(C)Oc3c(C)c(O)c4c(c3C2=O)C2=NC3(CCN(CC(C)C)CC3)NC2=C(NC(=O)/C(C)=C\C=C\[C@H](C)[C@H](O)[C@@H](C)[C@@H](O)[C@@H](C)[C@H](OC(C)=O)[C@@H]1C)C4=O [RIFABUTIN]
Drug uptake [1]: 0.02 ng
Drug uptake [2]: 2.66 ng
Drug uptake [3]: Active
MIC (Staphylococcus aureus): 0.016 µg/mL (≈ 0.0189 µM)
Drug uptake [4]: 12.44 ng
MIC (Acinetobacter baumannii [5]): 0.5 µg/mL (≈ 0.59 µM)
IC50 [6]: 0.07 µg/mL (≈ 0.0826 µM)
Drug uptake [7]: Bld
Drug uptake [8]: 20%
Drug uptake [9]: 79%
Drug uptake [10]: Active
Drug uptake [11]: Active
Drug uptake [12]: Active
Drug uptake [13]: 36.08 pmol
MIC (Acinetobacter baumannii [14]): 0.001 µg/mL (≈ 0.00118 µM)
Drug uptake [15]: Bld
1/MIC (Acinetobacter baumannii [16]): 1000 L/mg
Drug uptake [17]: < 1%
Drug uptake [18]: 0.69 ng

Reference: ChEMBL document CHEMBL5346932, “Structure-activity relationships of actively FhuE transported rifabutin derivatives with potent activity against Acinetobacter baumannii” (Eur J Med Chem, 2023)
